Measured values: PMC6976987 (Molecular Genetics and Metabolism Reports, 2020)
Read-outs that look alike come from different tables or passages of the source.

What was measured:
[1] = Eliglustat alone, pharmacokinetics across all three studies; format: in vivo, human
Outline: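 Test compound given orally to healthy adults as a single dose, then BID. Terminal half-life comes from single-dose plasma profiles by non-compartmental analysis. Plasma was protein-precipitated with acetonitrile containing a 13C internal standard, solid-phase extracted and measured by LC-MS/MS. Steady state was judged by graphical examination of pre-dose (trough) concentrations during repeated dosing.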

[2] = format: in vivo, human; conditions: for AUC: AUC0-τ; for AUC / AUC(0-inf) / Cmax: mean (SD); for AUC(0-inf): AUC0-∞; for Tmax: median (minimum, maximum)
Outline: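 Open-label, fixed-sequence study in healthy CYP2D6 non-poor metabolizers. Oral test compound 84 mg, fasted: single dose Day 1, BID Days 2–8, then BID with a strong CYP3A/P-gp inhibitor 400 mg QD Days 9–15. Plasma sampled to 36 h Day 1, 12 h Day 8, 72 h Day 15, plus pre-dose samples. LC-MS/MS, LLOQ 0.2 ng/mL. Non-compartmental PK; ratios from log-transformed mixed-effects model with 90% CI.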

[3] = Rifampin drug interaction study: eliglustat pharmacokinetics in healthy adults; format: in vivo, human; conditions: for increase in eliglustat AUC: single infusion of rifampin 600 mg with single oral dose of eliglustat 127 mg; for Ratio (%) of geometric least squares mean, AUC0-t / AUC: 0 to 12 h; for Tmax: median (minimum, maximum); for AUC: AUC0-τ
[4] = CYP2D6 EMs only, eliglustat 84 mg BID with ketoconazole 400 mg QD
[5] = CYP2D6 non-PMs, eliglustat 84 mg BID with ketoconazole 400 mg QD
[6] = human, plasma, oral, 84 mg, eliglustat 84 mg BID, Days 2 to 8, all (N = 33)
[7] = human, plasma, oral, 84 mg, eliglustat 84 mg single dose, Day 1, all (N = 36)
[8] = human, plasma, oral, eliglustat 84 mg BID + ketoconazole 400 mg QD, Days 9 to 15, all (N = 33)
[9] = CYP2D6 PMs, eliglustat 84 mg BID with oral rifampin 600 mg QD
[10] = CYP2D6 PMs, multiple dose Day 6, test 600 mg rifampin oral QD + 84 mg eliglustat oral BID (N = 6) vs reference 84 mg eliglustat oral BID alone (N = 6)
[11] = CYP2D6 non-PMs, eliglustat 127 mg BID with oral rifampin 600 mg QD
[12] = CYP2D6 non-PMs, multiple dose Day 6, test 600 mg rifampin oral QD + 127 mg eliglustat oral BID (N = 18) vs reference 127 mg eliglustat oral BID alone (N = 19)
[13] = human, plasma, oral, 84 mg, CYP2D6 PMs, eliglustat 84 mg BID, monotherapy period Days 2 to 6, mean (SD)
[14] = human, plasma, oral, 127 mg, CYP2D6 non-PMs (N = 19), eliglustat 127 mg BID, monotherapy period Days 2 to 6, mean (SD)
[15] = human, plasma, oral, 127 mg, IMs/EMs only (N = 14), eliglustat 127 mg BID, monotherapy period Days 2 to 6, mean (SD)
[16] = human, plasma, po, CYP2D6 PMs, eliglustat 84 mg BID + rifampin 600 mg oral QD, concomitant period Days 2 to 6, mean (SD)
[17] = human, plasma, po, CYP2D6 non-PMs (N = 18), eliglustat 127 mg BID + rifampin 600 mg oral QD, concomitant period Days 2 to 6, mean (SD)
[18] = human, plasma, po, IMs/EMs only (N = 13), eliglustat 127 mg BID + rifampin 600 mg oral QD, concomitant period Days 2 to 6, mean (SD)

CCCCCCCC(=O)N[C@H](CN1CCCC1)[C@H](O)c1ccc2c(c1)OCCO2 [eliglustat]
half-life ([1]; human, plasma, oral): 4.2 to 5.11 h | time to steady-state ([1]; repeated doses of eliglustat, graphical examination of Ctrough values): approximately 4 days | increase in eliglustat AUC0-τ compared to eliglustat alone [2, 4]: 4.4 fold | increase in eliglustat Cmax compared to eliglustat alone [2, 4]: 4.0 fold | increase in eliglustat AUC0-τ (exposure) compared to eliglustat alone [2, 5]: 4.3 fold | increase in eliglustat Cmax compared to eliglustat alone [2, 5]: 3.8 fold | Ratio (%) of geometric least squares mean, Cmax ([2]; all subjects, multiple dose, test 400 mg ketoconazole oral QD + 84 mg eliglustat oral BID (N = 33) vs reference 84 mg eliglustat oral BID alone (N = 33)): 3.84% | Ratio (%) of geometric least squares mean, AUC0-t ([2]; all subjects, multiple dose, test 400 mg ketoconazole oral QD + 84 mg eliglustat oral BID (N = 33) vs reference 84 mg eliglustat oral BID alone (N = 33), 0 to 12 h): 4.27% | increase in eliglustat exposure ([2]; co-administered with ketoconazole (discussion, rounded)): 4 fold | half-life ([2]; human, plasma, oral, 84 mg): 5.1 h | AUC ([2]; human, plasma, oral, 84 mg, eliglustat 84 mg BID, Days 2 to 8, CYP2D6 EMs only (N = 31), 0 to 12 h): 119 ng·h/mL | AUC ([2]; human, plasma, oral, 84 mg, eliglustat 84 mg BID, Days 2 to 8, all (N = 33), 0 to 12 h): 113 ng·h/mL | AUC(0-inf) ([2]; human, plasma, oral, 84 mg, eliglustat 84 mg single dose, Day 1, CYP2D6 EMs only (N = 32)): 77.2 ng·h/mL | AUC(0-inf) ([2]; human, plasma, oral, 84 mg, eliglustat 84 mg single dose, Day 1, all (N = 34)): 73.2 ng·h/mL | Cmax ([2]; human, plasma, oral, 84 mg, eliglustat 84 mg BID, Days 2 to 8, CYP2D6 EMs only (N = 31)): 19.5 ng/mL | Cmax [2, 6]: 18.6 ng/mL | Cmax ([2]; human, plasma, oral, 84 mg, eliglustat 84 mg single dose, Day 1, CYP2D6 EMs only (N = 34)): 10.3 ng/mL | Cmax [2, 7]: 9.87 ng/mL | Tmax [2, 6]: 2 h | Tmax [2, 7]: 1.6 h | AUC ([2]; human, plasma, oral, eliglustat 84 mg BID + ketoconazole 400 mg QD, Days 9 to 15, CYP2D6 EMs only (N = 31), 0 to 12 h): 501 ng·h/mL | AUC ([2]; human, plasma, oral, eliglustat 84 mg BID + ketoconazole 400 mg QD, Days 9 to 15, all (N = 33), 0 to 12 h): 474 ng·h/mL | Cmax ([2]; human, plasma, oral, eliglustat 84 mg BID + ketoconazole 400 mg QD, Days 9 to 15, CYP2D6 EMs only (N = 31)): 71 ng/mL | Cmax [2, 8]: 67.2 ng/mL | Tmax [2, 8]: 2.3 h | increase in eliglustat AUC ([3]; CYP2D6 EMs): 24% | reduction of eliglustat AUC0-τ compared with eliglustat alone [3, 9]: > 95% | reduction of eliglustat Cmax compared with eliglustat alone [3, 9]: > 95% | Ratio (%) of geometric least squares mean, Cmax [3, 10]: 0.05% | Ratio (%) of geometric least squares mean, AUC0-t [3, 10]: 0.04% | effect on mean eliglustat exposure ([3]; CYP2D6 PMs, single 30-min infusion of rifampin 600 mg with single oral dose of eliglustat 84 mg): no effect | Ratio (%) of geometric least squares mean, AUC0-∞ ([3]; CYP2D6 PMs, single dose Day 1, test 600 mg rifampin IV + 84 mg eliglustat oral (N = 6) vs reference 84 mg eliglustat oral (N = 5)): 0.95% | Ratio (%) of geometric least squares mean, Cmax ([3]; CYP2D6 PMs, single dose Day 1, test 600 mg rifampin IV + 84 mg eliglustat oral (N = 6) vs reference 84 mg eliglustat oral (N = 6)): 0.97% | reduction of eliglustat AUC0-τ (exposure) compared with eliglustat alone [3, 11]: > 85% | reduction of eliglustat Cmax compared with eliglustat alone [3, 11]: > 85% | Ratio (%) of geometric least squares mean, Cmax [3, 12]: 0.16% | Ratio (%) of geometric least squares mean, AUC0-t [3, 12]: 0.15% | Ratio (%) of geometric least squares mean, AUC0-∞ ([3]; CYP2D6 non-PMs, single dose Day 1, test 600 mg rifampin IV + 127 mg eliglustat oral (N = 17) vs reference 127 mg eliglustat oral alone (N = 19)): 1.19% | Ratio (%) of geometric least squares mean, Cmax ([3]; CYP2D6 non-PMs, single dose Day 1, test 600 mg rifampin IV + 127 mg eliglustat oral (N = 19) vs reference 127 mg eliglustat oral alone (N = 19)): 1.19% | increase in eliglustat AUC ([3]; URMs): 11% | Cmax ([3]; human, plasma, iv, CYP2D6 non-PMs (N = 19), eliglustat 127 mg single dose + rifampin 600 mg IV single dose, concomitant period Day 1, mean (SD)): 17.9 ng/mL | half-life ([3]; human, plasma, iv, t1/2z, CYP2D6 PMs, eliglustat 84 mg single dose + rifampin 600 mg IV single dose, concomitant period Day 1, mean (SD)): 6.9 h | Tmax ([3]; human, plasma, iv, CYP2D6 PMs, eliglustat 84 mg single dose + rifampin 600 mg IV single dose, concomitant period Day 1): 4 h | Tmax ([3]; human, plasma, iv, CYP2D6 non-PMs (N = 19), eliglustat 127 mg single dose + rifampin 600 mg IV single dose, concomitant period Day 1): 3 h | AUC [3, 13]: 922 ng·h/mL | Cmax [3, 13]: 113 ng/mL | Tmax ([3]; human, plasma, oral, 84 mg, CYP2D6 PMs, eliglustat 84 mg BID, monotherapy period Days 2 to 6): 3 h | AUC [3, 14]: 295 ng·h/mL | AUC [3, 15]: 378 ng·h/mL | Cmax [3, 14]: 42.8 ng/mL | Cmax [3, 15]: 54.7 ng/mL | Tmax ([3]; human, plasma, oral, 127 mg, CYP2D6 non-PMs (N = 19), eliglustat 127 mg BID, monotherapy period Days 2 to 6): 2 h | AUC [3, 16]: 38 ng·h/mL | AUC [3, 17]: 29.3 ng·h/mL | AUC [3, 18]: 31 ng·h/mL | Cmax [3, 16]: 5.7 ng/mL | Cmax [3, 17]: 4.67 ng/mL | Cmax [3, 18]: 4.89 ng/mL | Tmax ([3]; human, plasma, po, CYP2D6 PMs, eliglustat 84 mg BID + rifampin 600 mg oral QD, concomitant period Days 2 to 6): 2.5 h | Tmax ([3]; human, plasma, po, CYP2D6 non-PMs (N = 18), eliglustat 127 mg BID + rifampin 600 mg oral QD, concomitant period Days 2 to 6): 1.5 h | changes in eliglustat exposure ([3]; in the presence of a single IV infusion of rifampin, called negligible): < 19%
